Laboratory results reported in ChEMBL document CHEMBL1153046, “Synthesis and antitumor activity of substituted triazolo[4,3-a]pyrimidin-6-sulfonamide with an incorporated thiazolidinone moiety” (2009).

Key:
[1] = system: EKVX; assay: Growth inhibition of human EKVX cells after 48 hrs by sulforhodamine B assay; format: functional
How it was run: (§1)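 NCI 60-cell-line panel. Cells are grown in RPMI1640 with 5% fetal calf serum and 2 mM L-glutamine, seeded at a density set by growth characteristics, and preincubated 24 h. Compound is tested at a minimum of five concentrations at 10-fold dilution, with 48 h continuous exposure. Viability is read by sulforhodamine B protein assay. GI50, TGI and LC50 come from dose-response curves.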

[2] = system: HCT-15; assay: Growth inhibition of human HCT15 cells after 48 hrs by sulforhodamine B assay; format: functional; settings: HCT-15, 48 h; how it was run: as §1

SMILES	GI50 [1] [µM]	TGI [1] [µM]	GI50 [2] [µM]	TGI [2] [µM]
COc1ccc(/C=N/c2nc3[nH]nc(C)n3c(=O)c2S(=O)(=O)NN2C(=O)C(CN3CCN(C)CC3)SC2c2cccs2)cc1 (stereo unspecified)	39.7	> 100	0.65	> 100
COc1ccc(/C=N/c2nc3[nH]nc(C)n3c(=O)c2S(=O)(=O)NN2C(=O)C(CN3CCOCC3)SC2c2cccs2)cc1 (stereo unspecified)	54.1	> 100	4.52	71.7
COc1ccc(/C=N/c2nc3[nH]nc(C)n3c(=O)c2S(=O)(=O)NN2C(=O)C(CN3CCOCC3)SC2c2ccc(OC)cc2)cc1 (stereo unspecified)	93.9	> 100	26.7	> 100
COc1ccc(/C=N/c2nc3[nH]nc(C)n3c(=O)c2S(=O)(=O)NN2C(=O)C(CN3CCN(C)CC3)SC2c2ccc(OC)cc2)cc1 (stereo unspecified)	25.9	60.3	17.2	70.8
